PMC9530613 (Redox Biology, 2022)

Columns and labels:
SH-SY5Y cells [1] = assay: Aβ1-42 amyloid toxicity assay, CCK-8; format: cell-based, human
In short: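 Human neuroblastoma SH-SY5Y cells in MEM-F12 (1:1) with 15% FBS, at 37 °C and 5% CO2, grown to 70% confluence. Monomer-rich Aβ1-42 (HFIP-treated, sonicated) added at 20 μM with or without varying test compound concentrations, ± I3MT3, for 24 h; scrambled Aβ peptide as control. CCK-8 added for 3 h at 37 °C, absorbance at 450 nm. One-way ANOVA with Tukey test.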

SH-SY5Y cells [2] = assay: Hydrogen peroxide cytotoxicity, SRB assay; format: cell-based, human; settings: in the presence of I3MT3
In short: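 SH-SY5Y cells (MEM-F12, 15% FBS, 37 °C, 5% CO2) exposed to 100 μM H2O2 ± test compound ± I3MT3 for 24 h at 37 °C. Fixed with 10% TCA for 1 h at 4 °C, washed, then stained 1 h at room temperature with 0.04% w/v SRB in 1% acetic acid. Washed with 1% acetic acid, dried, dye dissolved in 10 mM Tris base (pH 10.5), A510 read. One-way ANOVA with Tukey test.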

[3] = DPPH radical scavenging assay; format: biochemical; settings: read-out: IC50, DPPH radical scavenging; DPPH 150 μM, 30 min, room temperature
In short: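 Test compound at various concentrations incubated with DPPH (150 μM in 80% ethanol) for 30 min at room temperature. Radical scavenging read as absorbance at 517 nm.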

IC50 [3] | SMILES | effect of 3MST inhibitor on protective effect of sulfanegen against Aβ1-42 toxicity (SH-SY5Y cells [1]; Aβ1-42 20 μM + sulfanegen + I3MT3) | exacerbation of Aβ1-42 cytotoxicity, rise over Aβ1-42 alone (SH-SY5Y cells [1]; in the presence of I3MT3) | exacerbation of H2O2 cytotoxicity, rise over H2O2 alone (SH-SY5Y cells [2])
– | Cc1cc(=O)[nH]c(SCC(=O)c2cccc3ccccc23)n1 [I3MT3] | completely abolished | 10% | 20%
141 µM | O=C1O[C@H]([C@@H](O)CO)C(O)=C1O [ascorbic acid] | – | – | –
